What was measured:
Rattus norvegicus [1] = test: Drug uptake in Sprague-Dawley rat at 10 mg/kg, po up to 8 hrs; assay type: ADME, organism-based; set-up: dose 10 mg/kg, route oral; conditions: in vivo
How it was run: (§1)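 Male SD rats (180–220 g, n=3), fasted overnight, single oral gavage dose as suspension in 1% Tween 80 / 0.5% w/v methyl cellulose in water. Blood (K2EDTA) drawn 0.5–24 h post dose. Plasma taken by liquid–liquid extraction with internal standard and measured by achiral LC/MS/MS. Values given as mean ± SD.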

[2] = Tmax in Sprague-Dawley rat at 10 mg/kg, po; assay type: ADME, organism-based; set-up: dose 10 mg/kg, route oral; conditions: in vivo; how it was run: as §1
Mus musculus [3] = test: Inhibition of oxaliplatin-induced peripheral neuropathic pain in acetone spray-induced cold allodynia C57/BL6 mouse model assessed as inhibition of nocifensive paw licking behavior at 30 mg/kg, po; assay type: functional
How it was run: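 Male C57/BL6 mice (20–30 g) received oxaliplatin (3 mg/kg ip, in 5% glucose, 10 ml/kg) and were tested for cold allodynia 3 days later. Compound was dosed po 30 min before acetone spray, with 0.5% MC as vehicle. Nocifensive paw licking/flicking was scored. Analysis was one-way ANOVA with Bonferroni versus vehicle.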

Mus musculus [4] = test: Inhibition of oxaliplatin-induced peripheral neuropathic pain in po dosed acetone spray-induced cold allodynia C57/BL6 mouse model assessed as inhibition of nocifensive paw licking behavior; assay type: functional, organism-based
How it was run: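 Male C57/BL6 mice (20–30 g) given oxaliplatin 3 mg/kg ip in 5% glucose and tested for cold allodynia 3 days later. Compound given po (3, 10, 30 mg/kg) 30 min before acetone spray, vehicle 0.5% MC. Nocifensive paw licking recorded. One-way ANOVA with Bonferroni test.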

Rattus norvegicus [5] = test: Inhibition of acetone spray-induced cold allodynia in Sprague-Dawley rat chronic constriction injury model at 10 mg/kg, po after 3 hrs; assay type: functional
How it was run: (§2)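 Male SD rats (160–200 g) with sciatic nerve chronic constriction injury under ketamine/xylazine, tested 7 days later at 21 ± 0.5 °C. Oral dose, vehicle 0.5% MC. Acetone 100 µl sprayed on ipsilateral paw, repeated 3–5 times at 5 min intervals. Flinches and licking counted over 2 min at 0, 0.5, 1, 2 and 3 h, scored clinically.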

Rattus norvegicus [6] = test: Inhibition of acetone spray-induced cold allodynia in Sprague-Dawley rat chronic constriction injury model at 10 mg/kg, po after 2 hrs; assay type: functional; how it was run: as §2
Rattus norvegicus [7] = test: Inhibition of acetone spray-induced cold allodynia in Sprague-Dawley rat chronic constriction injury model at 10 mg/kg, po after 1 hr; assay type: functional; how it was run: as §2
Rattus norvegicus [8] = test: Inhibition of acetone spray-induced cold allodynia in Sprague-Dawley rat chronic constriction injury model at 10 mg/kg, po after 0.5 hrs; assay type: functional; how it was run: as §2
[9] = target: Transient receptor potential cation channel subfamily M member 8 (Rattus norvegicus, UniProt Q8R455); test: Antagonist activity at rat TRPM8 by 45Ca2+ uptake assay
Chain of Transient receptor potential cation channel subfamily M member 8 (Rattus norvegicus, UniProt Q8R455) (Q8R455 whole entry): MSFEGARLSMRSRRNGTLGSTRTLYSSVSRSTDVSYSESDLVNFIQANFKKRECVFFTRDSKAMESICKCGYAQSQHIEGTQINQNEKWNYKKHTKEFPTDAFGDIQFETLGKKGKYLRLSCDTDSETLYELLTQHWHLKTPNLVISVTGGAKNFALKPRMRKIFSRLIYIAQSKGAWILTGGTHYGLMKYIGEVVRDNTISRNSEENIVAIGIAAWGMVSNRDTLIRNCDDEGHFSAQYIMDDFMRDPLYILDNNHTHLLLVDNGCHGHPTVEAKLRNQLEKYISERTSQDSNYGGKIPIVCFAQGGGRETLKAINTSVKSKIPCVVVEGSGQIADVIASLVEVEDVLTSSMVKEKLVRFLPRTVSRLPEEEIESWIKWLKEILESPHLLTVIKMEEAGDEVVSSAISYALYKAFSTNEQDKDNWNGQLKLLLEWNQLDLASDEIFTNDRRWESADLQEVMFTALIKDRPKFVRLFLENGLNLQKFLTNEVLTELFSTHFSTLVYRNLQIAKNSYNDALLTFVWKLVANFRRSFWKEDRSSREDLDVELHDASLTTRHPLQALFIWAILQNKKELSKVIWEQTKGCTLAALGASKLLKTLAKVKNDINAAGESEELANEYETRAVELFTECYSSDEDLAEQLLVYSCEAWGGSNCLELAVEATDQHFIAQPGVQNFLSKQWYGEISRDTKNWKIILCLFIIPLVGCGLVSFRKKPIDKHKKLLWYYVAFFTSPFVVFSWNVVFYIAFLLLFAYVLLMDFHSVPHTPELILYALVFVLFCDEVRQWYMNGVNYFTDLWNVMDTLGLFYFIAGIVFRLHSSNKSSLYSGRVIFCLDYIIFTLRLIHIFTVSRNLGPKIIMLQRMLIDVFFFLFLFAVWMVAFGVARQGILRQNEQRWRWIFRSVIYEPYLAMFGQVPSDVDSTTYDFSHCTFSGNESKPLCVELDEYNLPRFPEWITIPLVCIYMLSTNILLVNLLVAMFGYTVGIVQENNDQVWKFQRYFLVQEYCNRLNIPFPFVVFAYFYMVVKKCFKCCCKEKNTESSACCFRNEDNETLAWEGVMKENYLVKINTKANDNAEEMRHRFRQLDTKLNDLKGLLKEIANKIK

Rattus norvegicus [10] = test: AUC (0 to t) in Sprague-Dawley rat at 10 mg/kg, po; assay type: ADME, organism-based, Plasma; set-up: dose 10 mg/kg, route oral; conditions: in vivo; how it was run: as §1
[11] = Cmax in Sprague-Dawley rat at 10 mg/kg, po; assay type: ADME, organism-based; set-up: dose 10 mg/kg, route oral; conditions: in vivo; how it was run: as §1
[12] = Metabolic stability in human liver microsomes assessed as compound remaining at 1 uM after 60 mins by LC/MS/MS analysis; assay type: ADME, Microsome; conditions: read-out: Stability
How it was run: (§3)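 Liver microsomes (1.0 mg/mL protein) from male CD1 mouse, Wistar rat, Beagle dog, Cynomolgus monkey, or pooled human. Test item 1.0 µM in KH2PO4 buffer pH 7.4 with 2.0 mM NADPH (final) at 37 °C for 60 min, stopped with TBME. Extract read by LC/MS/MS as area ratio to internal standard. Percent remaining is 60 min relative to 0 min.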

[13] = Metabolic stability in cynomolgus monkey liver microsomes assessed as compound remaining at 1 uM after 60 mins by LC/MS/MS analysis; assay type: ADME, Macaca fascicularis, Microsome; conditions: read-out: Stability; how it was run: as §3
[14] = Metabolic stability in Beagle dog liver microsomes assessed as compound remaining at 1 uM after 60 mins by LC/MS/MS analysis; assay type: ADME, Canis lupus familiaris, Microsome; conditions: read-out: Stability; how it was run: as §3
[15] = Metabolic stability in Wistar rat liver microsomes assessed as compound remaining at 1 uM after 60 mins by LC/MS/MS analysis; assay type: ADME, Microsome; conditions: read-out: Stability; how it was run: as §3
[16] = Metabolic stability in CD-1 mouse liver microsomes assessed as compound remaining at 1 uM after 60 mins by LC/MS/MS analysis; assay type: ADME, Microsome; conditions: read-out: Stability; how it was run: as §3
[17] = target: Transient receptor potential cation channel subfamily A member 1 (Homo sapiens) (UniProt O75762); test: Antagonist activity at human TRPA1 expressed in CHO cells assessed as inhibition of allyl isothiocyanate-induced 45Ca2+ uptake at 1 uM incubated for 10 mins prior to allyl isothiocyanate-challenge measured after 2 to 5 mins by liquid scintillation counting analysis; assay type: cell-based
Chain of Transient receptor potential cation channel subfamily A member 1 (Homo sapiens) (O75762 whole entry): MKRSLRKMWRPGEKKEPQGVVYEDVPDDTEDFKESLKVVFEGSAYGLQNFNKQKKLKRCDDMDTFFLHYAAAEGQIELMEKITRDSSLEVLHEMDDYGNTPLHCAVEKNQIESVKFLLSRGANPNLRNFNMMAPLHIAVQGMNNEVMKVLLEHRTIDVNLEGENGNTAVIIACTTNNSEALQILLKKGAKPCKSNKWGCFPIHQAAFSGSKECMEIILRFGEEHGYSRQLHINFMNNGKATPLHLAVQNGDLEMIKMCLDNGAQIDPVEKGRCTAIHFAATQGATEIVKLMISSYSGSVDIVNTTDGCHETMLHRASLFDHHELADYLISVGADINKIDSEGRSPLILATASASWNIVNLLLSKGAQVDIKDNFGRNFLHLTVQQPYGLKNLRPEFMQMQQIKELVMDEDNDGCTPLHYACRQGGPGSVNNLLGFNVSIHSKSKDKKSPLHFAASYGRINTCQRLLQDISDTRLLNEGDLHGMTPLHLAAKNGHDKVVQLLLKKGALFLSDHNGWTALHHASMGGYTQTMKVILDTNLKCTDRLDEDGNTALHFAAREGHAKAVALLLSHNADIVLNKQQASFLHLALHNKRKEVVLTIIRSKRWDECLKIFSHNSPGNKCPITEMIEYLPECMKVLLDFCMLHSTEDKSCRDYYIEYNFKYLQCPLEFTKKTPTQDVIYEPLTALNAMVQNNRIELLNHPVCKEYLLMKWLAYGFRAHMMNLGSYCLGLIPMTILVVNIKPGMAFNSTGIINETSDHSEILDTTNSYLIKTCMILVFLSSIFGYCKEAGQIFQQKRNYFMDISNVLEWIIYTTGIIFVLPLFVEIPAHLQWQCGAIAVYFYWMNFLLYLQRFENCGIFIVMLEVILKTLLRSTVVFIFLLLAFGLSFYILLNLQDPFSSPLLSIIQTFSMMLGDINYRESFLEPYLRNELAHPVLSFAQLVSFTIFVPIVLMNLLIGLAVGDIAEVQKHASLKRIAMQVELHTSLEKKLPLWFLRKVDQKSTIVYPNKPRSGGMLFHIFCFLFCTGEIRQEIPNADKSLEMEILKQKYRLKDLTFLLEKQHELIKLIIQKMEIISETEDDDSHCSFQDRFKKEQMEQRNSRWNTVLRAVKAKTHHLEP
How it was run: (§4)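 CHO cells stably expressing human TRPA1, TRPV1, TRPV3 or TRPV4. Temperature 30 °C for TRPV1, 32 °C for TRPV3, 25 °C for TRPV4 and TRPA1. Compound preincubated 10 min, then 45Ca2+ (5 µCi/mL final) and agonist added. Wash after 2–5 min, lyse, scintillation count. TRPV1 IC50 from six-point curves in at least two experiments. TRPA1, TRPV3 and TRPV4 run in duplicate as % inhibition at 1.0 µM.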

[18] = target: Transient receptor potential cation channel subfamily V member 4 (Homo sapiens) (UniProt Q9HBA0); test: Antagonist activity at human TRPV4 expressed in CHO cells assessed as inhibition of 4alphaPDD-induced 45Ca2+ uptake at 1 uM incubated for 10 mins prior to 4alphaPDD-challenge measured after 2 to 5 mins by liquid scintillation counting analysis; assay type: cell-based; how it was run: as §4
Chain of Transient receptor potential cation channel subfamily V member 4 (Homo sapiens) (Q9HBA0 whole entry): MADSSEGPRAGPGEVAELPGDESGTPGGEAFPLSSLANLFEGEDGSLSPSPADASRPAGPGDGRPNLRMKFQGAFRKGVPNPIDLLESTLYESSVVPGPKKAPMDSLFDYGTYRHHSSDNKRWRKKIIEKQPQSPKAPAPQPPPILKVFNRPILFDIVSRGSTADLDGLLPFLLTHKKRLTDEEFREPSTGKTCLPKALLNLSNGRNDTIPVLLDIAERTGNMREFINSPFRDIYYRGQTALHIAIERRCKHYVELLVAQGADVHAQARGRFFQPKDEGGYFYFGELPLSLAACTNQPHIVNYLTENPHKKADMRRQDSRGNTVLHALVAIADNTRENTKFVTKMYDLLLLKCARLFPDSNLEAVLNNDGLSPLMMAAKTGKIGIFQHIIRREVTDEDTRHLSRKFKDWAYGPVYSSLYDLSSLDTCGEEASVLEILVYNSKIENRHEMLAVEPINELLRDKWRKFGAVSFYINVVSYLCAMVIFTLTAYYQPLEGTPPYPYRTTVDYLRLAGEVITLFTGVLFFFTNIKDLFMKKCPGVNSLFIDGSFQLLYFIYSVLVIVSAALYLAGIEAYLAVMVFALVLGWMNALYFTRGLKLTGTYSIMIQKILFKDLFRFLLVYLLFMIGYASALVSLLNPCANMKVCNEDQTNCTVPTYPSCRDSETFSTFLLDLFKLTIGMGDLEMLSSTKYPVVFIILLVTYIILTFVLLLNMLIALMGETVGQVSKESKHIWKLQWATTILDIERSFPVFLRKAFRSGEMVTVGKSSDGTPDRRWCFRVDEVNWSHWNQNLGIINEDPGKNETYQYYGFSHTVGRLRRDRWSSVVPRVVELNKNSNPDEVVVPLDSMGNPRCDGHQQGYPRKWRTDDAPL

[19] = target: T1, Transient receptor potential cation channel subfamily V member 3 (Homo sapiens) (UniProt Q8NET8); test: Antagonist activity at human TRPV3 expressed in CHO cells assessed as inhibition of 2APB-induced 45Ca2+ uptake at 1 uM incubated for 10 mins prior to 2APB-challenge measured after 2 to 5 mins by liquid scintillation counting analysis; assay type: cell-based; how it was run: as §4
T1 sequence (whole entry): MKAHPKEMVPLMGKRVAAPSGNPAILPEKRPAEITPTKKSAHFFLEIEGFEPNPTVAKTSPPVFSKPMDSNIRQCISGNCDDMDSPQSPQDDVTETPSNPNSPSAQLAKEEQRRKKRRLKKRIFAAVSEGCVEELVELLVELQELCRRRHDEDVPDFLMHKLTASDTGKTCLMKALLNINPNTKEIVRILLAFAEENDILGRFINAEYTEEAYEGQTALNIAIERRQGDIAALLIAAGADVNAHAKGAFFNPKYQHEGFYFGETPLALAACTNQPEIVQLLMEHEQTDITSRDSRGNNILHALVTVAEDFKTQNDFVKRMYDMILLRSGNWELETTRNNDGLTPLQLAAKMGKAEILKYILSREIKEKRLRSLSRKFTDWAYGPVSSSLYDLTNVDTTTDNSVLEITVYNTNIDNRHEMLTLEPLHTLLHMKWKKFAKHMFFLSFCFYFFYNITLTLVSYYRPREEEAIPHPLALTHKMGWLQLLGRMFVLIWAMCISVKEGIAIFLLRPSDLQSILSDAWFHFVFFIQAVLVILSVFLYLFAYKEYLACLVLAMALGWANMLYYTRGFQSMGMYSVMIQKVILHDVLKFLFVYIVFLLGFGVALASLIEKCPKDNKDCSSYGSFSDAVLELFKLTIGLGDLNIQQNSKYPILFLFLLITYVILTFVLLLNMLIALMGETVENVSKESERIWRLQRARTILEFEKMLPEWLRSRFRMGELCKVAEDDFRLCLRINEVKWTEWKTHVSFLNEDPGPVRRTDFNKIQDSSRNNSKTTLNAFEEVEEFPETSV

[20] = target: Transient receptor potential cation channel subfamily V member 1 (Homo sapiens, UniProt Q8NER1); test: Antagonist activity at human TRPV1 expressed in CHO cells assessed as inhibition of capsaicin-induced 45Ca2+ uptake incubated for 10 mins prior to capsaicin-challenge measured after 2 to 5 mins by liquid scintillation counting analysis; assay type: cell-based; how it was run: as §4
Chain of Transient receptor potential cation channel subfamily V member 1 (Q8NER1 whole entry): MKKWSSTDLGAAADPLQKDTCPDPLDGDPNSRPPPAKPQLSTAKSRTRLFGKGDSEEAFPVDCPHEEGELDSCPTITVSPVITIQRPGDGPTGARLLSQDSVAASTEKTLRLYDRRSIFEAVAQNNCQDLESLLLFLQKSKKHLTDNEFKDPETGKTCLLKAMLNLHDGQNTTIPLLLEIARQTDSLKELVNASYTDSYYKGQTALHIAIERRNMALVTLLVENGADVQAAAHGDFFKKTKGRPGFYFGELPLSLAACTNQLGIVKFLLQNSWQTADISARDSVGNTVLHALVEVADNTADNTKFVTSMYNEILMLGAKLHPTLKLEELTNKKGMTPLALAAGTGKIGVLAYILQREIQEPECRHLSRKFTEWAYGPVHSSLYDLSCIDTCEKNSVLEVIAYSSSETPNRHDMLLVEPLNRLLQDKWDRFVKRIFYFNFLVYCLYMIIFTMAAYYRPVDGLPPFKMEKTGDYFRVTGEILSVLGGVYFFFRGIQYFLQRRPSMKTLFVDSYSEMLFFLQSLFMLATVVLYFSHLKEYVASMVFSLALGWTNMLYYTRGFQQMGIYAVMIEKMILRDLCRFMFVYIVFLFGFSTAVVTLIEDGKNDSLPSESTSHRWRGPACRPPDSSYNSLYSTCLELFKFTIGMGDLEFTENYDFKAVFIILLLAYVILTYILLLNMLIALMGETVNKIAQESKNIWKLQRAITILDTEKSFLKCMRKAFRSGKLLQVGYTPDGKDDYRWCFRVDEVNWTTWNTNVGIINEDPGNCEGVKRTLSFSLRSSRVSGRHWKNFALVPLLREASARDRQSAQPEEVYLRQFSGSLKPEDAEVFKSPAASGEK

[21] = target: Transient receptor potential cation channel subfamily M member 8 (Homo sapiens, UniProt Q7Z2W7); test: Antagonist activity at human TRPM8 expressed in CHO cells assessed as inhibition of icilin-induced 45Ca2+ uptake incubated for 10 mins prior to icilin-challenge measured after 4 mins by liquid scintillation counting analysis; assay type: cell-based
Chain of Transient receptor potential cation channel subfamily M member 8 (Homo sapiens, UniProt Q7Z2W7) (Q7Z2W7 whole entry): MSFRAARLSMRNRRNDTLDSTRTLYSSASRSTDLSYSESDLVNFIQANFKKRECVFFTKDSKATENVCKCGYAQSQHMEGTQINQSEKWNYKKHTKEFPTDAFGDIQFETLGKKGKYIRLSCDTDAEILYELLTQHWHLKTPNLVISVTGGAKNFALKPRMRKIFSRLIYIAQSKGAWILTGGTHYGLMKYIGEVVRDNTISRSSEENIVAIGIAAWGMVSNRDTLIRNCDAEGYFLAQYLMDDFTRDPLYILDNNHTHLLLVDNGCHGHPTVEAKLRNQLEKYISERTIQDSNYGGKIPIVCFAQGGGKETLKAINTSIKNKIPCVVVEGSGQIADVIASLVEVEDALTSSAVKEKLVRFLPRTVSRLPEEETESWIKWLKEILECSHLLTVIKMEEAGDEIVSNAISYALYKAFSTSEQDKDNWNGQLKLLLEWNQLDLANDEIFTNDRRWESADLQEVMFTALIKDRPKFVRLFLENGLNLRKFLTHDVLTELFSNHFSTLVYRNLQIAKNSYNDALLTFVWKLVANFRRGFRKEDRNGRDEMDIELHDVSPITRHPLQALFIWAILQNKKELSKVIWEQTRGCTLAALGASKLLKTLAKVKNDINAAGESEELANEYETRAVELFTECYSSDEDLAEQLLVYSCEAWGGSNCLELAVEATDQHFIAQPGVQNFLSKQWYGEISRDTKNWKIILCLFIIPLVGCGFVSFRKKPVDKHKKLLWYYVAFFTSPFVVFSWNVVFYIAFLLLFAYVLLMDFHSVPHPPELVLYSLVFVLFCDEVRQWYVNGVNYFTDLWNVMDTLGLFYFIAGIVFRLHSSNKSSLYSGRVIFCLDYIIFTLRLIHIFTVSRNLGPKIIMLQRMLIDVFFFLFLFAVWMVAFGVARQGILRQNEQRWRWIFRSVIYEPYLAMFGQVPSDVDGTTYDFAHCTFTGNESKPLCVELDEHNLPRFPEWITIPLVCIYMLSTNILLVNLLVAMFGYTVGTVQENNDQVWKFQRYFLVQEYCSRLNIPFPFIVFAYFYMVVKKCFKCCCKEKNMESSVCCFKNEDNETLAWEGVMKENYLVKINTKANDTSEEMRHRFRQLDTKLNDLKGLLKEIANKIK
How it was run: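 CHO cells stably expressing human TRPM8 in DMEM F-12 with 10% FBS and G418, seeded overnight. Assay buffer is DMEM F12 with 0.1% BSA and 1.8 mM CaCl2, run at 25 °C. Compound added 10 min before 45Ca2+ (5 µCi/mL final) and icilin. Wash after 4 min, lyse, count cpm. IC50 from six-point curves by nonlinear regression, at least two independent experiments.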

Mus musculus [22] = test: Inhibition of icilin-induced wet dog shakes in C57/BL6 mouse at 30 mg/kg, po administered 30 mins prior to icilin-challenge measured for 30 mins; assay type: functional
How it was run: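 Male C57/BL6 mice (20–30 g) acclimatized in a bell jar 10 min daily for 3 days. Icilin 30 mg/kg ip in 20% DMSO / 1% Tween 80. Compound given po 30 min before icilin, vehicle 0.5% MC. Wet dog shakes counted for 30 min after icilin. One-way ANOVA with Bonferroni test.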

SMILES: O=C(Nc1ccc(OC(F)(F)F)cc1)N1CCC2(CC1)C[C@@H](O)c1cccc(Cl)c1O2
- Drug uptake (Rattus norvegicus [1]): Active
- Tmax [2]: 1 h
- Efficacy (Mus musculus [3]): 100%
- inhibition (Mus musculus [4]): Dose-dependent effect
- Efficacy (Rattus norvegicus [5]): 65%
- Efficacy (Rattus norvegicus [6]): 74%
- Efficacy (Rattus norvegicus [7]): 66%
- Efficacy (Rattus norvegicus [8]): 39%
- IC50 [9]: 16.5 nM
- AUCt (Rattus norvegicus [10]): 4980 ng·h/mL
- Cmax [11]: 1090 ng/mL
- remaining at 1 h, 1 µM [12]: 67%
- remaining at 1 h, 1 µM [13]: 72%
- remaining at 1 h, 1 µM [14]: 42%
- remaining at 1 h, 1 µM [15]: 79%
- remaining at 1 h, 1 µM [16]: 81%
- inhibition [17]: 23.5%
- inhibition [18]: 38.8%
- inhibition [19]: 27.7%
- IC50 [20]: > 1000 nM
- IC50 [21]: 8.9 nM
- Efficacy (Mus musculus [22]): 72%

From ChEMBL document CHEMBL2440039, “Synthesis and pharmacological evaluation of novel N-aryl-3,4-dihydro-1'H-spiro[chromene-2,4'-piperidine]-1'-carboxamides as TRPM8 antagonists” (Bioorg Med Chem, 2013)
